Source: ChEMBL document CHEMBL1133105, “Antimalarial, antitrypanosomal, and antileishmanial activities and cytotoxicity of bis(9-amino-6-chloro-2-methoxyacridines): influence of the linker” (J Med Chem, 2000)

What was measured:
Trypanosoma cruzi [1] = assay: (§1) In Vitro evaluation for the percentage of activity towards Trypanosoma cruzi at 6.25 uM Concentration; Toxic upon mouse primary peritoneal macrophages; assay type: ADME, organism-based
Outline: (§2)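 Mouse peritoneal macrophages, 30 000/well, infected after 24 h with about 100 000 T. cruzi trypomastigotes per well plus 2-fold drug dilutions (12.5–1.56 µM). Incubated 4 days at 37 °C, 5% CO2. Methanol-fixed, Giemsa-stained and scored microscopically as % reduction of total parasite load (free trypomastigotes plus intracellular amastigotes) versus untreated controls.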

MRC5 [2] = assay: Cytotoxicity on MRC-5 cells at 3.13 uM; assay type: functional; conditions: Homo sapiens
Outline: (§3)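 MRC-5 human diploid embryonic lung cells seeded at 5 000/well, washed after 24 h, then given 2-fold drug dilutions (25, 12.5, 6.25, 3.13 µM) in RPMI + 5% FCS, final DMSO below 0.5%. Incubated 7 days at 37 °C, 5% CO2. MTT colorimetric read-out, scored as % reduction of absorbance at 540 nm versus untreated controls.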

Trypanosoma cruzi [3] = assay: In Vitro evaluation for the percentage of activity towards Trypanosoma cruzi at 1.56 uM Concentration; Toxic upon mouse primary peritoneal macrophages; assay type: functional; outline: as §2
Plasmodium falciparum [4] = assay: In vitro sensitivity for Plasmodium falciparum FcB1R; assay type: functional, organism-based
Outline: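 Asynchronous P. falciparum cultures in human erythrocytes (0.5% parasitemia, 1% haematocrit) exposed to serially diluted drug for 24 h at 37 °C. [3H]hypoxanthine (0.5 µCi/well) then added for a further 24 h. Uptake compared with drug-free controls on the same plate. IC50 taken from the concentration–response curve, averaged over independent experiments. DMSO ≤0.1%.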

Trypanosoma cruzi [5] = assay: (§4) In Vitro evaluation for the percentage of activity towards Trypanosoma cruzi at 3.13 uM Concentration; Toxic upon mouse primary peritoneal macrophages; assay type: ADME, organism-based; outline: as §2
Trypanosoma brucei [6] = assay: Percentage of activity against Trypanosoma brucei at 3.13 uM; assay type: functional
Outline: (§5)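 Bloodstream-form T. brucei in HMI-9 medium, 10 000 parasites/well, exposed to 12.5, 6.25, 3.13 and 1.56 µM drug for 4 days. Read-out is % inhibition of parasite multiplication. Macrophage toxicity judged on mouse primary peritoneal macrophages.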

Leishmania infantum [7] = assay: (§6) In Vitro evaluation for the percentage of activity towards Leishmania infantum at 1.56 uM Concentration; Toxic upon mouse primary peritoneal macrophages; assay type: organism-based
Outline: (§7)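 Starch-stimulated mouse peritoneal macrophages, 30 000/well, infected after 24 h with spleen-derived L. infantum amastigotes (10:1) together with 2-fold drug dilutions (12.5–1.56 µM). Incubated 7 days at 37 °C, 5% CO2. Wright-stained slides scored microscopically as % reduction of total parasite load or of infected macrophages. Uninfected treated cultures judged microscopically for macrophage toxicity.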

Trypanosoma brucei [8] = assay: Percentage of activity against Trypanosoma brucei at 6.25 uM; assay type: functional; outline: as §5
Leishmania infantum [9] = assay: In Vitro evaluation for the percentage of activity towards Leishmania infantum at 12.5 uM Concentration; Toxic upon mouse primary peritoneal macrophages; assay type: organism-based; outline: as §7
Leishmania infantum [10] = assay: (§8) In Vitro evaluation for the percentage of activity towards Leishmania infantum at 3.13 uM Concentration; Toxic upon mouse primary peritoneal macrophages; assay type: organism-based; outline: as §7
MRC5 [11] = assay: Cytotoxicity on MRC-5 cells at 25 uM; assay type: functional; conditions: Homo sapiens; outline: as §3
MRC5 [12] = assay: Cytotoxicity on MRC-5 cells at 6.25 uM; assay type: functional; conditions: Homo sapiens; outline: as §3
Trypanosoma cruzi [13] = assay: In Vitro evaluation for the percentage of activity towards Trypanosoma cruzi at 12.5 uM Concentration; Toxic upon mouse primary peritoneal macrophages; assay type: organism-based; outline: as §2
Leishmania infantum [14] = assay: In Vitro evaluation for the percentage of activity towards Leishmania infantum 6.25 uM Concentration; Toxic upon mouse primary peritoneal macrophages; assay type: organism-based; outline: as §7
MRC5 [15] = assay: Cytotoxicity on MRC-5 cells at 12.5 uM; assay type: functional; conditions: Homo sapiens; outline: as §3
Trypanosoma brucei [16] = assay: Percentage of activity against Trypanosoma brucei at 12.5 uM; assay type: functional; outline: as §5
Trypanosoma brucei [17] = assay: Percentage of activity against Trypanosoma brucei at 1.56 uM; assay type: functional; outline: as §5
Trypanosoma brucei [18] = assay: In Vitro evaluation for the percentage of activity towards Trypanosoma brucei at 3.13 uM Concentration; assay type: functional; outline: as §5
Leishmania infantum [19] = assay: as §8; assay type: functional, organism-based; outline: as §7
Trypanosoma cruzi [20] = assay: as §1; assay type: functional, organism-based; outline: as §2
Trypanosoma cruzi [21] = assay: as §4; assay type: functional, organism-based; outline: as §2
Leishmania infantum [22] = assay: Percentage of activity against Leishmania infantum at 12.5 uM Concentration; Toxic upon mouse primary peritoneal macrophages; assay type: functional, organism-based; outline: as §7
Leishmania infantum [23] = assay: as §6; assay type: functional, organism-based; outline: as §7
Leishmania infantum [24] = assay: Percentage of activity against Leishmania infantum at 6.25 uM; Toxic upon mouse primary peritoneal macrophages; assay type: functional, organism-based; outline: as §7
Trypanosoma cruzi [25] = assay: Percentage of activity against Trypanosoma cruzi at 1.56 uM; assay type: functional; outline: as §2
Trypanosoma cruzi [26] = assay: Percentage of activity against Trypanosoma cruzi at 12.5 uM; Toxic upon mouse primary peritoneal macrophages; assay type: functional, organism-based; outline: as §2
Plasmodium falciparum [27] = assay: Parasite growth inhibition against Plasmodium falciparum GP1; assay type: functional, organism-based
Outline: (§9)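 Asynchronous cultures of each strain on human erythrocytes (0.5% parasitemia, 1% final hematocrit) were exposed to serially diluted drug for 24 h at 37 °C. Then 0.5 µCi [3H]hypoxanthine per well was added for 24 h. Incorporation was compared with a drug-free control on the same plate. IC50 was taken from the concentration-response curve as the mean of several independent experiments. DMSO was at most 0.1%.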

Plasmodium falciparum [28] = assay: Parasite growth inhibition against Plasmodium falciparum F32A; assay type: functional, organism-based; outline: as §9
Plasmodium falciparum [29] = assay: Growth inhibition of chloroquine-sensitive Plasmodium falciparum 3D7
Leishmania infantum [30] = assay: Percentage of activity against Leishmania infantum at 1.56 uM; assay type: functional; outline: as §7
Leishmania infantum [31] = assay: Percentage of activity against Leishmania infantum at 3.13 uM; assay type: functional; outline: as §7
Plasmodium falciparum [32] = assay: Parasite growth inhibition against Plasmodium falciparum FCR3; assay type: functional, organism-based; outline: as §9
Plasmodium falciparum [33] = assay: Parasite growth inhibition against Plasmodium falciparum W2; assay type: functional, organism-based; outline: as §9
Trypanosoma cruzi [34] = assay: Percentage of activity against Trypanosoma cruzi at 3.13 uM; assay type: functional; outline: as §2
Plasmodium falciparum [35] = assay: Growth inhibition against chloroquine-resistant Plasmodium falciparum K1; assay type: functional, organism-based; outline: as §9
Plasmodium falciparum [36] = assay: Parasite growth inhibition against Plasmodium falciparum FCM29; assay type: functional, organism-based; outline: as §9
Leishmania infantum [37] = assay: In Vitro inhibition concentration against Amastigote form of Leishmania infantum
MRC5 [38] = assay: In Vitro cytotoxicity on MRC-5 cells; assay type: functional; conditions: Homo sapiens; outline: as §3
Trypanosoma brucei [39] = assay: In Vitro inhibition concentration against Trypomastigote form of Trypanosoma brucei; assay type: functional, organism-based
Outline: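 Bloodstream-form trypomastigotes were grown in HMI-9 medium. 10 000 parasites per well were incubated with drug at 12.5, 6.25, 3.13 and 1.56 µM for 4 days, and parasite multiplication was assessed.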

Structure (SMILES)	cytotoxicity at 3.13 µM (MRC5 [2]) [%]	IC50 (Plasmodium falciparum [4]) [nM]	Parasite growth inhibition (Trypanosoma brucei [6]) [%]	Inhibition of parasite multiplication (Trypanosoma brucei [8]) [%]	cytotoxicity at 25 µM (MRC5 [11]) [%]	cytotoxicity at 6.25 µM (MRC5 [12]) [%]	cytotoxicity at 12.5 µM (MRC5 [15]) [%]	Percent inhibition of parasite multiplication (Trypanosoma brucei [17]) [%]	Cytotoxicity (Trypanosoma cruzi [20])	Cytotoxicity (Leishmania infantum [22])	Cytotoxicity (Leishmania infantum [24])	Parasite load reduction (Trypanosoma cruzi [25]) [%]	Cytotoxicity (Trypanosoma cruzi [26])	CC50 (MRC5 [38]) [µM]	also measured
COc1ccc2nc3cc(Cl)ccc3c(NCCCN(CCCNc3c4ccc(Cl)cc4nc4ccc(OC)cc34)C(=O)CCC(N)=O)c2c1	100	40	100	100	100	100	100	100							Cytotoxicity (Trypanosoma cruzi [1]): Toxic; Cytotoxicity (Trypanosoma cruzi [3]): 95%; Cytotoxicity (Trypanosoma cruzi [5]): Toxic; Cytotoxicity (Leishmania infantum [7]): Toxic; Cytotoxicity (Leishmania infantum [9]): Toxic; Cytotoxicity (Leishmania infantum [10]): Toxic; Cytotoxicity (Trypanosoma cruzi [13]): Toxic; Cytotoxicity (Leishmania infantum [14]): Toxic; Inhibition of parasite multiplication (Trypanosoma brucei [16]): 100%
COc1ccc2nc3cc(Cl)ccc3c(NCCCN(CCCNc3c4ccc(Cl)cc4nc4ccc(OC)cc34)C(=O)CCN(C)C)c2c1	30	39		100	54	39	40	100	Toxic	Toxic	Toxic	40	Toxic		Cytotoxicity (Trypanosoma brucei [18]): 100%; Cytotoxicity (Leishmania infantum [19]): Toxic; Cytotoxicity (Trypanosoma cruzi [21]): Toxic; Cytotoxicity (Leishmania infantum [23]): Toxic
COc1ccc2nc3cc(Cl)ccc3c(NCCCN(CCCNc3c4ccc(Cl)cc4nc4ccc(OC)cc34)C(=O)C(CC(C)C)NC(=O)OC(C)(C)C)c2c1 (stereo not given)	42	27	100	100	55	47	49	100	Toxic	Toxic	Toxic	40	Toxic		IC50 (Plasmodium falciparum [27]): 63 nM; IC50 (Plasmodium falciparum [28]): 52 nM; IC50 (Plasmodium falciparum [29]): 48 nM; Antileishmanial activity (% reduction of parasite load) (Leishmania infantum [30]): 90%; Percent antileishmanial activity (reduction of parasite load) (Leishmania infantum [31]): 95%; IC50 (Plasmodium falciparum [32]): 17 nM; IC50 (Plasmodium falciparum [33]): 15 nM; Reduction of T. cruzi parasite load (Trypanosoma cruzi [34]): 80%; IC50 (Plasmodium falciparum [35]): 14 nM; IC50 (Plasmodium falciparum [36]): 13 nM
C[C@@H]1[C@H](O)[C@@H](C)/C=C/C=C/C=C/C=C/C=C/C=C/C=C/[C@H](O[C@@H]2O[C@H](C)[C@@H](O)[C@H](N)[C@@H]2O)C[C@@H]2O[C@](O)(C[C@@H](O)C[C@@H](O)[C@H](O)CC[C@@H](O)C[C@@H](O)CC(=O)O[C@H]1C)C[C@H](O)[C@H]2C(=O)O [AMPHOTERICIN B]														25	IC50 (Leishmania infantum [37]): 50 nM
Nc1nc(N)nc(Nc2ccc([As]3SCC(CO)S3)cc2)n1 (stereo not given) [MELARSOPROL]														12.5	IC50 (Trypanosoma brucei [39]): 200 nM
